Each block holds one compound with its values, some of them ahead of it. The source made the active and inactive calls. No cut-off for these calls is given here.
Key:
SK-BR-3 [1] = test: Cell cycle arrest in human SKBR3 cells assessed as accumulation at subG1 phase after 48 hrs by flow cytometric analysis; format: functional, cell-based
SK-BR-3 [2] = test: Cell cycle arrest in human SKBR3 cells assessed as accumulation at subG1 phase at 12.5 to 25 uM by flow cytometric analysis; format: functional, cell-based; details: TDE = time-dependent effect
SK-BR-3 [3] = test: Cell cycle arrest in human SKBR3 cells assessed as accumulation at subG1 phase at 12.5 uM after 48 hrs by flow cytometric analysis (reference value: 7 +/- 1%); format: functional
SK-BR-3 [4] = test: Cell cycle arrest in human SKBR3 cells assessed as accumulation at subG1 phase at 25 uM after 48 hrs by flow cytometric analysis (reference value: 7 +/- 1%); format: functional
SK-BR-3 [5] = test: Cell cycle arrest in human SKBR3 cells assessed as accumulation at G2/M phase at 12.5 uM after 48 hrs by flow cytometric analysis (reference value: 21 +/- 1%); format: functional
SK-BR-3 [6] = test: Cell cycle arrest in human SKBR3 cells assessed as accumulation at G2/M phase at 25 uM after 48 hrs by flow cytometric analysis (reference value: 21 +/- 1%); format: functional
SK-BR-3 [7] = test: Cell cycle arrest in human SKBR3 cells assessed as accumulation at S phase at 12.5 uM after 48 hrs by flow cytometric analysis (reference value: 19 +/- 6%); format: functional
SK-BR-3 [8] = test: Cell cycle arrest in human SKBR3 cells assessed as accumulation at S phase at 25 uM after 48 hrs by flow cytometric analysis (reference value: 19 +/- 6%); format: functional
SK-BR-3 [9] = test: Cell cycle arrest in human SKBR3 cells assessed as accumulation at G0/G1 phase at 12.5 uM after 48 hrs by flow cytometric analysis (reference value: 54 +/- 2%); format: functional
SK-BR-3 [10] = test: Cell cycle arrest in human SKBR3 cells assessed as accumulation at G0/G1 phase at 25 uM after 48 hrs by flow cytometric analysis (reference value: 54 +/- 2%); format: functional
Oryctolagus cuniculus [11] = organism: Oryctolagus cuniculus; test: Inhibition of HSP90 in rabbit reticulocyte lysate assessed as inhibition of heat-denatured luciferase refolding after 30 mins by luminescence plate reader analysis
How it was run: (§1)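 Rabbit reticulocyte lysate with ATP regeneration (10 mM phosphocreatine, 1 mM ATP, 17.5 IU creatine kinase) preincubated with compound 20 min on ice; firefly luciferase (100 nM) heat-denatured 40 °C 8 min, diluted 10-fold into lysate; 28 °C, triplicate aliquots luminescence-read at 0, 15, 30, 60 min; mean RLU or % of DMSO.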

Oryctolagus cuniculus [12] = organism: Oryctolagus cuniculus; test: Inhibition of HSP90 in rabbit reticulocyte lysate assessed as inhibition of heat-denatured luciferase refolding at 100 uM by luminescence plate reader analysis; details: TDE = time-dependent effect; how it was run: as §1
Mus musculus [13] = organism: Mus musculus; test: Inhibition of HSP90 in mouse 3T3-Y9-B12 cells assessed as activation of HSF1 at 0.78 to 25 uM after overnight incubation by GFP reporter gene assay relative to control; format: cell-based
How it was run: (§2)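 3T3-Y9-B12 mouse fibroblasts carrying a GFP gene under a minimal heat-shock element; near-confluent monolayers given serial dilutions in triplicate wells overnight, DMSO ≤0.25% vehicle, GA 0.5 µM positive control; after PBS wash, fluorescence at 485/525 nm, normalized to DMSO.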

MCF7 [14] = test: Cytotoxicity against ER-positive human MCF7 cells expressing low level of HER2 after 3 days by MTT assay; format: functional, cell-based; details: MCF7, 72 h
How it was run: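 MCF-7 seeded 2,000 cells/well, serial dilutions added after 24 h, 72 h exposure; MTT at 500 µg/mL final, 3 h at 37 °C, formazan dissolved in DMSO, absorbance 570 nm minus 650 nm background. Triplicates, at least two experiments; IC50 = concentration cutting viable signal by 50% of DMSO control.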

Heat shock protein HSP90 [15] = target: T1, Heat shock protein HSP90 (Homo sapiens, UniProt P07900+P08238); test: Inhibition of HSP90 in human SKBR3 cells assessed as aggregation of intracellular HER2 at 25 uM after 18 hrs by DAPI staining-based immunofluorescence microscopic analysis; format: cell-based; details: SK-BR-3
How it was run: (§3)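 SKBR3 in chamber slides adhered overnight, treated 18 h, fixed 4% paraformaldehyde, permeabilized 1% Triton X-100, goat-serum block; anti-HER2 (20 µg/mL) then Alexa Fluor 488 secondary (2 µg/mL) on ice, DAPI nuclear counterstain; imaged at 160× with identical exposures. GA 0.5 µM positive control.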

MCF7 [16] = test: Induction of HSP70 in human MCF7 cells by Western blot analysis; format: cell-based
How it was run: (§4)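 MCF-7 cells at 70% confluence treated 18 h; floating plus trypsinized cells pooled, lysed in NP-40 buffer (pH 7.4) with protease/phosphatase inhibitors; 20 µg protein on 7.5% SDS-PAGE, nitrocellulose, milk block; probed for HER2 (2.0 µg/mL monoclonal) or HSP72, alkaline-phosphatase secondary, NBT/BCIP development; Ponceau S loading check.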

Heat shock protein HSP90 [17] = target: T1, Heat shock protein HSP90; test: Inhibition of HSP90 in human MCF7 cells assessed as depletion of total HER2 protein level at 12.5 to 25 uM after 18 hrs by Western blot analysis; format: cell-based; how it was run: as §4
Heat shock protein HSP90 [18] = target: T1, Heat shock protein HSP90; test: Inhibition of HSP90 in human MCF7 cells assessed as depletion of total HER2 protein level at 50 uM after 18 hrs by Western blot analysis relative to control; format: cell-based; how it was run: as §4
SK-BR-3 [19] = test: Cytotoxicity against human SKBR3 cells assessed as growth inhibition at 100 uM after 18 hrs by capillary-based flow cytometric analysis; format: functional, cell-based
How it was run: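 Short-term viability: SKBR3 cells exposed overnight under the same conditions as the surface-HER2 screen, then stained with a DNA-staining viability reagent; viable cell number counted by capillary flow cytometry.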

Heat shock protein HSP90 [20] = target: T1, Heat shock protein HSP90; test: Inhibition of HSP90 in human SKBR3 cells assessed as depletion of cell surface HER2 protein level at 100 uM after 18 hrs by immunofluorescence-based flow cytometric analysis relative to control; details: SK-BR-3
How it was run: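 SKBR3 cells treated 18 h at 100 µM (controls: DMSO, GA 0.5 µM, NB 500 µM), trypsinized, blocked in goat serum/PBA (pH 7.6) on ice, anti-HER2 20 µg/mL 30 min then Alexa 488 secondary 2 µg/mL 20 min on ice; mean fluorescence intensity by flow cytometry, isotype antibody control.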

SK-BR-3 [21] = test: Cytotoxicity against ER-negative human SKBR3 cells expressing high level of HER2 after 3 days by MTT assay; format: functional, cell-based; details: SK-BR-3, 72 h
How it was run: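 SKBR3 cells in RPMI 1640 with 10% FBS exposed to serial dilutions for 3 days; MTT dye-reduction read-out of relative viable cell number. IC50 taken as concentration giving 50% reduction versus DMSO-treated cells.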

Heat shock protein HSP90 [22] = target: T1, Heat shock protein HSP90; test: Inhibition of HSP90 in human MCF7 cells assessed as depletion of cell surface HER2 protein level after 18 hrs by flow cytometry
SK-BR-3 [23] = test: Cell cycle arrest in human SKBR3 cells assessed as accumulation at subG1 phase at 1000 uM after 48 hrs by flow cytometric analysis (reference value: 7 +/- 1%); format: functional
SK-BR-3 [24] = test: Cell cycle arrest in human SKBR3 cells assessed as accumulation at G2/M phase at 1000 uM after 48 hrs by flow cytometric analysis (reference value: 21 +/- 1%); format: functional
Oryctolagus cuniculus [25] = organism: Oryctolagus cuniculus; test: Inhibition of HSP90 in rabbit reticulocyte lysate assessed as inhibition of heat-denatured luciferase refolding at 500 uM by luminescence plate reader analysis; details: TDE = time-dependent effect; how it was run: as §1
Mus musculus [26] = organism: Mus musculus; test: Inhibition of HSP90 in mouse 3T3-Y9-B12 cells assessed as activation of HSF1 at 1000 uM after overnight incubation by GFP reporter gene assay relative to control; format: cell-based; how it was run: as §2
Heat shock protein HSP90 [27] = target: T1, Heat shock protein HSP90; test: Inhibition of HSP90 in human SKBR3 cells assessed as aggregation of intracellular HER2 at 1000 uM after 18 hrs by DAPI staining-based immunofluorescence microscopic analysis; format: cell-based; details: SK-BR-3; how it was run: as §3
SK-BR-3 [28] = test: Cell cycle arrest in human SKBR3 cells assessed as accumulation at S phase at 1000 uM after 48 hrs by flow cytometric analysis (reference value: 19 +/- 6%); format: functional
SK-BR-3 [29] = test: Cell cycle arrest in human SKBR3 cells assessed as accumulation at G0/G1 phase at 1000 uM after 48 hrs by flow cytometric analysis (reference value: 54 +/- 2%); format: functional

inhibition (Oryctolagus cuniculus [11]): Dose-dependent effect | inhibition (Oryctolagus cuniculus [12]): tde | inhibition (Heat shock protein HSP90 [15]): Active | inhibition (Heat shock protein HSP90 [17]): Active | inhibition (Heat shock protein HSP90 [18]): 50% | inhibition (Heat shock protein HSP90 [20]): 40% | EC50 (Heat shock protein HSP90 [22]): 20 µM
Compound: CO[C@@H]1[C@@H](OC(N)=O)[C@@H](O)[C@H](Oc2ccc3cc(NC(=O)c4cc5ccccc5[nH]4)c(=O)oc3c2C)OC1(C)C
Activity (SK-BR-3 [1]): Dose-dependent effect | Activity (SK-BR-3 [2]): tde | Activity (SK-BR-3 [3]): 8% | Activity (SK-BR-3 [4]): 29% | Activity (SK-BR-3 [5]): 18% | Activity (SK-BR-3 [6]): 10% | Activity (SK-BR-3 [7]): 17% | Activity (SK-BR-3 [8]): 10% | Activity (SK-BR-3 [9]): 58% | Activity (SK-BR-3 [10]): 56% | fold change (FC) (Mus musculus [13]): < 2 | IC50 (MCF7 [14]): 6 µM | Activity (MCF7 [16]): Active | growth inhibition (GI) (SK-BR-3 [19]): Active | IC50 (SK-BR-3 [21]): 10 µM

inhibition (Oryctolagus cuniculus [11]): Dose-dependent effect | inhibition (Oryctolagus cuniculus [25]): tde | inhibition (Heat shock protein HSP90 [27]): Active | inhibition (Heat shock protein HSP90 [20]): inactive
Compound: CO[C@@H]1[C@@H](OC(N)=O)[C@@H](O)[C@H](Oc2ccc3c(O)c(NC(=O)c4ccc(O)c(CC=C(C)C)c4)c(=O)oc3c2C)OC1(C)C [NOVOBIOCIN]
Activity (SK-BR-3 [23]): 38% | Activity (SK-BR-3 [24]): 10% | fold change (FC) (Mus musculus [26]): 1.5 | IC50 (MCF7 [14]): 357 µM | Activity (SK-BR-3 [28]): 15% | Activity (SK-BR-3 [29]): 57% | IC50 (SK-BR-3 [21]): 350 µM

inhibition (Heat shock protein HSP90 [18]): 50% | inhibition (Heat shock protein HSP90 [20]): 40% | EC50 (Heat shock protein HSP90 [22]): 38 µM
Compound: COc1ccc(C(=O)Nc2c(OC)c3ccc(O[C@@H]4OC(C)(C)[C@H](OC)[C@@H](OC(N)=O)[C@H]4O)c(C)c3oc2=O)cc1CC=C(C)C
IC50 (MCF7 [14]): 18 µM | growth inhibition (GI) (SK-BR-3 [19]): Active | IC50 (SK-BR-3 [21]): 19 µM
